Data reported in ChEMBL document CHEMBL1140872, “Discovery of a potent and selective inhibitor for human carbonyl reductase 1 from propionate scanning applied to the macrolide zearalenone” (Bioorg Med Chem, 2009).

How the values were obtained:
[1] = target: T1, Carbonyl reductase [NADPH] 3 (Homo sapiens) (UniProt O75828); assay: Binding affinity to human recombinant carbonyl reductase 3 expressed in Escherichia coli assessed as thermal shift by differential scanning fluorimetry in presence of NADPH
T1 sequence (whole entry): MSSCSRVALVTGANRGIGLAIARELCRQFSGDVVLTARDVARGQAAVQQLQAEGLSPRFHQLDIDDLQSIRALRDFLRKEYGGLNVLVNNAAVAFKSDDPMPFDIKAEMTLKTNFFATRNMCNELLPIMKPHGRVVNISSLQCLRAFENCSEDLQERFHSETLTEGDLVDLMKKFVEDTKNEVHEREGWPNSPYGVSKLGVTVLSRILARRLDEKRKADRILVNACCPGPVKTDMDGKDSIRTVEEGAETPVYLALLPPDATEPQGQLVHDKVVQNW
Outline: (§1)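 Thermal-shift (DSF) binding assay with purified recombinant catalytic domains or proteins carrying an N- or C-terminal His6 tag or GST fusion. Purity was >95% by SDS/PAGE and identity was confirmed by MS. Protein was at 2 µM final in 10 mM HEPES pH 7.5 and 150 mM NaCl. Tm shift is reported, with 2 °C as the threshold for binding.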

[2] = target: T2, Serine/threonine-protein kinase PLK4 (Homo sapiens) (UniProt O00444); assay: Binding affinity to human recombinant PLK4 expressed in Escherichia coli assessed as thermal shift by differential scanning fluorimetry; outline: as §1
T2 sequence (whole entry): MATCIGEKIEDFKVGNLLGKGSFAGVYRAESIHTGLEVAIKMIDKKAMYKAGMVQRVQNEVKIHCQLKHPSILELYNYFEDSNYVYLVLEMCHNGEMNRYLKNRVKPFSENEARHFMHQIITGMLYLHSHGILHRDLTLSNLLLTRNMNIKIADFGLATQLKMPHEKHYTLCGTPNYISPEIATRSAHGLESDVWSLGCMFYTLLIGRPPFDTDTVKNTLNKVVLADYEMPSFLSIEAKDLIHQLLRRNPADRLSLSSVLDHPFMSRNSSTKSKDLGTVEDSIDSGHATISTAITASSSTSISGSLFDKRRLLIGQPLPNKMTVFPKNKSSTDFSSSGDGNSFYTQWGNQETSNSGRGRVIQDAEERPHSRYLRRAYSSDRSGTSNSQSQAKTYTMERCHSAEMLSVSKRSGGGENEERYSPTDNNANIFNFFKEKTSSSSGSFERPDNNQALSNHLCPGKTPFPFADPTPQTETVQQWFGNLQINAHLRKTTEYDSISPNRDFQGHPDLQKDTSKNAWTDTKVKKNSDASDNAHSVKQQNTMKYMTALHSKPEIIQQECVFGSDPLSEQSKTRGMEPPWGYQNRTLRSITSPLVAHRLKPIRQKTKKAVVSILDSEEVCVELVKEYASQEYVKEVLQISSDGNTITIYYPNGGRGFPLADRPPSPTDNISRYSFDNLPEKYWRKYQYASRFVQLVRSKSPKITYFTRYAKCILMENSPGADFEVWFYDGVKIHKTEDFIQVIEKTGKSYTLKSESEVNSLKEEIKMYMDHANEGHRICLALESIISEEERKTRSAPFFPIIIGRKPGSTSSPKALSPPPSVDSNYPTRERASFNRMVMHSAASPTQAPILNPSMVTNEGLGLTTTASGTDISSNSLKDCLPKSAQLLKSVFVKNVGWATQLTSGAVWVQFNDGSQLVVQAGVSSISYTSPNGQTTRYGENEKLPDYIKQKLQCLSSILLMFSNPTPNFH

[3] = target: Serine/threonine-protein kinase 10 (Homo sapiens) (UniProt O94804); assay: Binding affinity to human recombinant LOK expressed in Escherichia coli assessed as thermal shift by differential scanning fluorimetry; outline: as §1
Sequence of Serine/threonine-protein kinase 10 (Homo sapiens) (O94804 whole entry, looked up): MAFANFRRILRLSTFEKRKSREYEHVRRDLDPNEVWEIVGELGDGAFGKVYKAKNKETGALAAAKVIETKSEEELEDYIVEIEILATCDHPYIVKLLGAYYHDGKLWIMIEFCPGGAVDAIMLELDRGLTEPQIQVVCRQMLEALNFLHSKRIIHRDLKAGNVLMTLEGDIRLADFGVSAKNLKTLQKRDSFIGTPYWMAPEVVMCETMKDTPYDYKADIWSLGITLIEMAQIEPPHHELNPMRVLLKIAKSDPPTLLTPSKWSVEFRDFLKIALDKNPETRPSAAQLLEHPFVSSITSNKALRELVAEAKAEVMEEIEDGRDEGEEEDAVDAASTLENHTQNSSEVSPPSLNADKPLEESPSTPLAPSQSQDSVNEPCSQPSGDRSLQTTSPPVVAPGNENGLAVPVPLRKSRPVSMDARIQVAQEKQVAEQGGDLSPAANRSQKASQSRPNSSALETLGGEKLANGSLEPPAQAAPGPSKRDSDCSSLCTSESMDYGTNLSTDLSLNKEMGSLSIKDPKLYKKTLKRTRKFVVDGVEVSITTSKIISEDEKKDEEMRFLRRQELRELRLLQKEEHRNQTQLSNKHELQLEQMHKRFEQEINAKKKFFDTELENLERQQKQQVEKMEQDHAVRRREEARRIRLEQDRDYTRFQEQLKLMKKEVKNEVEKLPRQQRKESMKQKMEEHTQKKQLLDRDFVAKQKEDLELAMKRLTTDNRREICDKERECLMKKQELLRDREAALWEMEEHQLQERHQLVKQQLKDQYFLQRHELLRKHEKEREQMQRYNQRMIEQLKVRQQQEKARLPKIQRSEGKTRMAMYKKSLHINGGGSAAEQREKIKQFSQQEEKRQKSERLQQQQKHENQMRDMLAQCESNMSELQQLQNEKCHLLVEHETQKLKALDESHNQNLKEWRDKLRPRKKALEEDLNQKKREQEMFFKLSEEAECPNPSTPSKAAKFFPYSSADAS

[4] = target: T1, Carbonyl reductase [NADPH] 3 (Homo sapiens); assay: Binding affinity to human recombinant carbonyl reductase 3 expressed in Escherichia coli assessed as thermal shift by differential scanning fluorimetry in presence of NADP+; outline: as §1
[5] = target: Mitogen-activated protein kinase 11 (Homo sapiens) (UniProt Q15759); assay: Binding affinity to human recombinant MAPK11 expressed in Escherichia coli assessed as thermal shift by differential scanning fluorimetry; outline: as §1
Sequence of Mitogen-activated protein kinase 11 (Homo sapiens) (Q15759 whole entry): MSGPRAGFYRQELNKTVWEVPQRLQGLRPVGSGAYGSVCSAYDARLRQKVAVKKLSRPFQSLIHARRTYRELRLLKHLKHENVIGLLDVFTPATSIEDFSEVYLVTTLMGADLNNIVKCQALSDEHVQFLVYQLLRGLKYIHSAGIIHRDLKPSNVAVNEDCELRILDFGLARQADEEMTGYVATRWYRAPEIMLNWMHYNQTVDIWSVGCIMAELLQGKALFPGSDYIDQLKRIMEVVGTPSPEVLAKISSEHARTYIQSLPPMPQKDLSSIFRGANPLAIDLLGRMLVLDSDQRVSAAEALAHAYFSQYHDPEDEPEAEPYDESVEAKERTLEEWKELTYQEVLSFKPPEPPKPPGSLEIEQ

[6] = target: T3, Cyclin-G-associated kinase (Homo sapiens) (UniProt O14976); assay: Binding affinity to human recombinant GAK expressed in Escherichia coli assessed as thermal shift by differential scanning fluorimetry; outline: as §1
T3 sequence (whole entry): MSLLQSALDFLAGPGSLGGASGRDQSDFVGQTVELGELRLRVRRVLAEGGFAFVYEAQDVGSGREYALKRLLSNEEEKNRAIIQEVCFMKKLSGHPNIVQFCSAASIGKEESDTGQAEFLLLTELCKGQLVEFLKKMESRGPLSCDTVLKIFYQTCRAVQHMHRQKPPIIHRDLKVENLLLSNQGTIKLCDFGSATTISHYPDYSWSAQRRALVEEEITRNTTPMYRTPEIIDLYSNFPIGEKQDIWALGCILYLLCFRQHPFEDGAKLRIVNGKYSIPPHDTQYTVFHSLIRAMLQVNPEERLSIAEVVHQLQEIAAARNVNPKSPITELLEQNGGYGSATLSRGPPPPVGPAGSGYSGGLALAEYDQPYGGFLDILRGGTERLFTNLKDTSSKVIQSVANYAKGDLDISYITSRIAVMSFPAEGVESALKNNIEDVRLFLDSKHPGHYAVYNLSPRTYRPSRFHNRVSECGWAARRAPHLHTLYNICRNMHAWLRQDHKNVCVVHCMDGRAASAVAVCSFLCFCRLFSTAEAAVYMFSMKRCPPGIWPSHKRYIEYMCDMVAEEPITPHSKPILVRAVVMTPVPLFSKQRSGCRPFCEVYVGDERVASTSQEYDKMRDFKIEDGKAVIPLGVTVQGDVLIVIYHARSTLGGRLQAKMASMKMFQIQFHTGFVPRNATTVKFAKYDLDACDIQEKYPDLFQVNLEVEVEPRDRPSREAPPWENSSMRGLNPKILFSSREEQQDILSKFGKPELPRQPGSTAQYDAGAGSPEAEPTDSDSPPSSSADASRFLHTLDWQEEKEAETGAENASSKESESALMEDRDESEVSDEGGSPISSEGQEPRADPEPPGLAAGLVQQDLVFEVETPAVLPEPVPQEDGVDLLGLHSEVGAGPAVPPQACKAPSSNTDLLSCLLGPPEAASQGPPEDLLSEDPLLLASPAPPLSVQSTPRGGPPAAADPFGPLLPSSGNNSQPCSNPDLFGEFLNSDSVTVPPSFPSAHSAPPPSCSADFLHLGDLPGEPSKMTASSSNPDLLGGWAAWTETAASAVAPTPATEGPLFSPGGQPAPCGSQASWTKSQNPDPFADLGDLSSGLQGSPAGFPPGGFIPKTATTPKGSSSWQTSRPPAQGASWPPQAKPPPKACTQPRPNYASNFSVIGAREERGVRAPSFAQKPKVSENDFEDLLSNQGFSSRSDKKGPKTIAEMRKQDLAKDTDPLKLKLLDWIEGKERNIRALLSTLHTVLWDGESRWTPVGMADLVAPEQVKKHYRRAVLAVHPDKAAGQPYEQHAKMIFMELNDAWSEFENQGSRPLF

Measured: Tm

COc1cc(O)c2c(c1)/C=C/CC[C@H](C)C(=O)CCC[C@H](C)OC2=O
< 2 °C: all assays above

COc1cc2c(c(OC)c1)C(=O)O[C@@H](C)CCCC(=O)[C@@H](C)CC/C=C/2
< 2 °C: all assays above

COc1cc2c(c(OC)c1)C(=O)O[C@@H](C)CCC[C@@H](O)[C@@H](C)CC/C=C/2
< 2 °C: all assays above

COC1=C2C[C@@H](C)C[C@H](OC)[C@H](O)[C@@H](C)/C=C(\C)[C@H](OC(N)=O)[C@@H](OC)/C=C\C=C(/C)C(=O)NC(=CC1=O)C2=O
< 2 °C: all assays above

C[C@H]1CCCC(=O)[C@@H](C)CC/C=C/c2cc(O)cc(O)c2C(=O)O1
2.9 °C: [6]
< 2 °C: all other assays above

C[C@H]1CCCC(=O)CCC/C=C/c2cc(O)cc(O)c2C(=O)O1
2.4 °C: [6]
4.6 °C: [3]
< 2 °C: all other assays above

C[C@@H]1C[C@H]2O[C@@H]2/C=C\C=C\C(=O)Cc2c(Cl)c(O)cc(O)c2C(=O)O1 [RADICICOL]
< 2 °C: all assays above
